Reference: PMC5884419 (European journal of pharmaceutical sciences : official …, 2018)
Where two headings read alike, the source gives them in different places. Marks after values point to notes of the source that are not given here.

What was measured:
ABCB1 = settings: ref Hugger et al., 2002, cited from earlier work
Abcb1a/b [1] = molecular target: T1, Abcb1a/b (Mus musculus, UniProt P21447); type: in vivo; settings: wild-type and Abcg2^(-/-) mice, microdose
[2] = type: in vivo, mice
Method in brief: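 Female FVB wild-type mice under isoflurane had 60-min dynamic PET after tail-vein injection of radiotracer mixed with test compound (10 mg/kg) or its vehicle (4 mL/kg), versus radiotracer alone. Liver and kidney kuptake came from an integration plot over 0.3–3.5 min. kurine and kbile came from 4.5–45 min data, with biliary activity taken as gallbladder + duodenum + intestine. Extraction ratio = kuptake divided by assumed blood flow (liver 1.0, kidney 4.1 mL/min/g).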

Abcg2 = molecular target: T2, Abcg2 (Mus musculus, UniProt Q7TMS5); type: in vivo; settings: Abcg2^(-/-) and Abcb1a/b^(-/-)Abcg2^(-/-) mice, microdose
T2 sequence (Q7TMS5 1-657): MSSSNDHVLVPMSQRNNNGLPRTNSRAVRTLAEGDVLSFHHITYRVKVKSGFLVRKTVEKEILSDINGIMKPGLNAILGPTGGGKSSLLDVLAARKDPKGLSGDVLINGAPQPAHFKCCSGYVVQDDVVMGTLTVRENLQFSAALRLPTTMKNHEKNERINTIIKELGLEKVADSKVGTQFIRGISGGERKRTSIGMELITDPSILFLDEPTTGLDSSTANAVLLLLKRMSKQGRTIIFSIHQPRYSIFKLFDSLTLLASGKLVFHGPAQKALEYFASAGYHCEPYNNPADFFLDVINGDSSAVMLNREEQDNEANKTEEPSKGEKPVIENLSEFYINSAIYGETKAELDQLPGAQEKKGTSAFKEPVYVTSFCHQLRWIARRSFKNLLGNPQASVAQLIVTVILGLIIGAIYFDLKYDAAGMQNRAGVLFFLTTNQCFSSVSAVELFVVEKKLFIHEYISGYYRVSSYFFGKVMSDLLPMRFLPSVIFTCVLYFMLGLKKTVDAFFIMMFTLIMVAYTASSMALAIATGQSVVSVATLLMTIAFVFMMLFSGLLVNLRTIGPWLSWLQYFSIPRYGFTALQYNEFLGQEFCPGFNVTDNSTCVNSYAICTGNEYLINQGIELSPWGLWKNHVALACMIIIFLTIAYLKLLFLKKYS
Method in brief: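 Female FVB Abcg2(-/-), Abcb1a/b(-/-)Abcg2(-/-) and wild-type mice, 7–8 weeks old, under isoflurane, had 60-min dynamic PET started with a tail-vein i.v. microdose of radiotracer (26.6 ± 10.5 MBq, 0.1 mL). The kidney-to-urine rate constant kurine was derived from 4.5–45 min data, given as mean ± S.D. Knockouts were compared with wild-type by one-way ANOVA with Tukey's test.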

[3] = radio-TLC analysis of radiolabeled metabolites in tissues and fluids; type: in vivo, mice; settings: 20 min after i.v. injection
Method in brief: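 Female FVB wild-type and Abcb1a/b(-/-)Abcg2(-/-) mice, 7–8 weeks old, under isoflurane, given radiotracer i.v. (28.4 ± 4.1 MBq, 0.1 mL). At 20 min, blood was drawn from the retro-orbital sinus and the animals were killed. Plasma, liver, kidneys, brain, bile and urine were collected. Tissues were homogenised, proteins precipitated with acetonitrile, then spun at 12,000 g, 5 min, 4°C. Percent unchanged radiotracer was determined by radio-TLC.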

[4] = tolerability of co-injected pharmacologic dose of unlabeled Ko143; type: in vivo; settings: wild-type mice, 10 mg/kg i.v. co-injected with radiotracer
[5] = plasma concentration after i.v. administration; type: in vivo, mice; settings: mouse, iv, 10 mg/kg
[6] = mice, 1 h after i.v. 10 mg/kg; ref Zhang et al., 2011; cited from earlier work
[7] = rat plasma; ref Liu et al., 2014; cited from earlier work
Abcb1a/b [8] = molecular target: T1, Abcb1a/b; settings: Abcb1a/b^(-/-) and Abcb1a/b^(-/-)Abcg2^(-/-) mice; ref Liu et al., 2012; cited from earlier work
human ABCB1 = settings: ref Weidner et al., 2015; cited from earlier work
[9] = wild-type mice, microdose i.v., integration plot 0.3-3.5 min

T1 sequence (P21447 whole entry): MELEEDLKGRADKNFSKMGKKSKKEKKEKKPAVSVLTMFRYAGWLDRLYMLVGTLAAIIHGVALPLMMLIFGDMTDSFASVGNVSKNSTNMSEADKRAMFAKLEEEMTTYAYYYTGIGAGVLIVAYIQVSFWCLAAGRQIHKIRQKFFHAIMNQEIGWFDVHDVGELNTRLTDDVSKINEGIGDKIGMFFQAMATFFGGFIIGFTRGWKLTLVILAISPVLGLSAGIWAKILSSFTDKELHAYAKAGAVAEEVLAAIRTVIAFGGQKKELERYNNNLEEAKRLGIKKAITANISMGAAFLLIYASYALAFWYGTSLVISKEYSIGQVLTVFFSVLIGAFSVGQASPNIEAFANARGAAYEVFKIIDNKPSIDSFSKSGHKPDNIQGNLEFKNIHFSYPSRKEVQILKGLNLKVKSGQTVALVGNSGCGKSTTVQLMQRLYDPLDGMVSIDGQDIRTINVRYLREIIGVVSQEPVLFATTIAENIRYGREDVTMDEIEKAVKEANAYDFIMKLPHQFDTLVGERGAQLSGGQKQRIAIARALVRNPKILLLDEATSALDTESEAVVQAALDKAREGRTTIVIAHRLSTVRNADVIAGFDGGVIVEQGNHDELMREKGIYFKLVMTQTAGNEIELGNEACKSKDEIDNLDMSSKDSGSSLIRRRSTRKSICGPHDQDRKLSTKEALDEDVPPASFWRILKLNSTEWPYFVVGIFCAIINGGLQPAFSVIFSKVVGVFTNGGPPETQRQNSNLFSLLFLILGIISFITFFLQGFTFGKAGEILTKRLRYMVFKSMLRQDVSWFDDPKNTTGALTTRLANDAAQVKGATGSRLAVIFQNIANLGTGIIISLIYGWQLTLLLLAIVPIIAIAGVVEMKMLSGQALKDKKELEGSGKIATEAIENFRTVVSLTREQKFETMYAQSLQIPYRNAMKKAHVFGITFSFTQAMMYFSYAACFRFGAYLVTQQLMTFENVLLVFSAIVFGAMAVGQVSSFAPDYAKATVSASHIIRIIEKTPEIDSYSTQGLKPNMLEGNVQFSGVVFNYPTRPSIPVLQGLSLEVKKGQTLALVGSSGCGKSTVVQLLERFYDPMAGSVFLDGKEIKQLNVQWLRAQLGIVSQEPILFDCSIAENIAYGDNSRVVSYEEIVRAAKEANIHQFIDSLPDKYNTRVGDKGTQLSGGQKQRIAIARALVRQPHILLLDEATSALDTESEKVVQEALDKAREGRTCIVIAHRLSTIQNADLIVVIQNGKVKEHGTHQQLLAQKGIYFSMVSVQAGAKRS

Molecule: polyethylene glycol 300 [PEG300]
- inhibition of ABCB1 activity (ABCB1; 20% v/v, Caco-2 and MDR1-MDCK cell monolayers): almost complete in vitro inhibition

Molecule: polysorbate 80
- inhibition of ABCB1 activity (ABCB1; 0.05% w/v, Caco-2 cells): only partially inhibited

Molecule: CC(C)C[C@H]1c2[nH]c3cc(O[11CH3])ccc3c2C[C@H]2C(=O)N[C@@H](CCC(=O)OC(C)(C)C)C(=O)N21 [[^11C]Ko143]
- brain concentration-time curves, fold lower than in Abcb1a/b^(-/-) and Abcb1a/b^(-/-)Abcg2^(-/-) mice (Abcb1a/b [1]): approximately 2 fold
- kbile, fold lower than with [^11C]Ko143 alone ([2]; wild-type mice co-injected with Ko143 vehicle): 2.4 fold
- kbile, fold lower than with [^11C]Ko143 alone ([2]; wild-type mice co-injected with unlabeled Ko143 (10 mg/kg)): 1.9 fold
- kurine ([2]; wild-type mice co-injected with unlabeled Ko143 (10 mg/kg) or Ko143 vehicle): almost decreased to zero
- mean kuptake, kidney [2, 9]: 0.262 mL/min/g tissue
- mean kuptake, liver [2, 9]: 0.689 mL/min/g tissue
- kurine compared with wild-type mice (Abcg2): significantly lower
- Percentage of unchanged radiotracer, Bile ([3]; Abcb1a/b^(-/-)Abcg2^(-/-) mice): 1.5 ± 1.0%
- Percentage of unchanged radiotracer, Brain ([3]; Abcb1a/b^(-/-)Abcg2^(-/-) mice): 73.2 ± 2.4 ^a %
- Percentage of unchanged radiotracer, Kidney ([3]; Abcb1a/b^(-/-)Abcg2^(-/-) mice): 21.6 ± 2.0%
- Percentage of unchanged radiotracer, Liver ([3]; Abcb1a/b^(-/-)Abcg2^(-/-) mice): 16.0 ± 1.8%
- Percentage of unchanged radiotracer, Plasma ([3]; Abcb1a/b^(-/-)Abcg2^(-/-) mice): 34.7 ± 0.4%
- Percentage of unchanged radiotracer, Bile ([3]; wild-type mice): 15.2 ± 21.0%
- Percentage of unchanged radiotracer, Brain ([3]; wild-type mice): 51.5 ± 13.9%
- Percentage of unchanged radiotracer, Kidney ([3]; wild-type mice): 35.6 ± 9.6%
- Percentage of unchanged radiotracer, Liver ([3]; wild-type mice): 17.4 ± 2.7%
- Percentage of unchanged radiotracer, Plasma ([3]; wild-type mice): 36.0 ± 1.5%

Molecule: COc1ccc2c3c([nH]c2c1)[C@H](CC(C)C)N1C(=O)[C@H](CCC(=O)OC(C)(C)C)NC(=O)[C@@H]1C3 [Ko143, (3S,6S,12aS)-1,2,3,4,6,7,12,12a-octahydro-9-methoxy-6-(2-methylpropyl)-1,4-dioxopyrazino[1’,2’:1,6]pyrido[3,4-b]indole-3-propanoic acid 1,1-dimethylethyl ester]
- tolerability [4]: well tolerated
- concentration at 1 h [5]: 12 nM
- plasma concentration [6]: 420 nM
- unbound fraction in plasma [7]: 0.0293
- brain concentrations, fold higher than in Abcg2^(-/-) mice (Abcb1a/b [8]): about 3 fold
- effect on human ABCB1 ATPase activity (human ABCB1): stimulated
